Laboratory results taken from ChEMBL document CHEMBL4316619 (Bioorg Med Chem Lett, 2019).
Activity calls are given as the source filed them. The calls are words filed in the database; no cut-off is given here.

Key:
MDCK = assay: Cytotoxicity against MDCK cells assessed as reduction in cell viability measured after 48 hrs by CellTiter Glo assay; type: cell-based, Canis lupus familiaris; conditions: dog
How it was run: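 MDCK cells were incubated with compound under the conditions of the 48 h replication assay. Cytotoxicity was read with the CellTiter-Glo ATP viability assay. Follow-up viability testing used 5, 10, 50 and 100 μM.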

Influenza A virus [1] = assay: Antiviral activity against Influenza A virus (A/California/7/2009(H1N1)) infected in MDCK cells assessed as reduction in virus-induced cytopathic effect measured on day 5 by Celltiter-Glo luminescence assay; type: functional, organism-based; conditions: 120 h
How it was run: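 MDCK cells were infected with seasonal influenza A strains through NIAID resources and scored for protection from virus-induced cell death. Compounds were tested at four concentrations (0.8, 4, 20, 100 μM). EC50/EC90 (reduction of viral cell death) and CC50 (reduction of cell viability) were derived in μM, and SI50 = CC50/EC50.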

[2] = molecular target: Non-structural protein 1 (Influenza A virus (strain A/Puerto Rico/8/1934 H1N1)) (UniProt P03496); assay: Inhibition of Influenza A virus A/PR/8/34 (H1N1) NS1 expressed in 293 cells assessed as increase in poly(I:C)-induced IFN-beta reporter activity treated 16 hrs […] measured after 24 hrs by luciferase reporter gene assay; type: cell-based; conditions: Influenza A virus (A/Puerto Rico/8/1934(H1N1))
How it was run: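 293 cells co-transfected with a human IFN-β promoter-driven firefly luciferase reporter and NS1 expression constructs. At 16 h post-transfection, poly(I:C) 50 μg/mL plus compound (20 μM) or 1% DMSO added for a further 24 h; luciferase read by luminometer. Untransfected cells serve as baseline.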

[3] = Aqueous kinetic solubility of the compound; type: physicochemical; conditions: buffer
[4] = Stability of the compound in mouse liver microsomes assessed as parent compound remaining measured after 15 mins; type: ADME, Microsome; conditions: read-out: Stability
How it was run: (§1)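 Mouse liver microsomes; percent parent compound remaining measured at 0, 15 and 30 min.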

[5] = Stability of the compound in mouse liver microsomes assessed as parent compound remaining measured after 30 mins; type: ADME, Microsome; conditions: read-out: Stability; how it was run: as §1
[6] = Apparent permeability across apical to basolateral side in human Caco2 cells measured after 2 hrs; type: ADME, cell-based; conditions: caco-2, 2 h
How it was run: (§2)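 Permeability was measured across Caco-2 monolayers in both directions, apical to basolateral and basolateral to apical. […] Runs were done with and without 3% BSA, and mass recovery (%) was reported for each direction. Efflux ratio = Papp B→A / Papp A→B.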

[7] = Apparent permeability across basolateral to apical side in human Caco2 cells measured after 2 hrs; type: ADME, cell-based; conditions: caco-2, 2 h; how it was run: as §2
Influenza A virus [8] = assay: Antiviral activity against Influenza A virus A/PR/8/34 (H1N1) infected in MDCK cells assessed as 3-log reduction in virus titer measured after 48 hrs by hemagglutination assay; type: functional, A/Puerto Rico/8/1934(H1N1)
How it was run: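 MDCK cells were infected with A/PR/8/34 (H1N1) at MOI 0.1 and incubated with compound for 48 h. Supernatant virus was then quantified by hemagglutination assay and standard TCID50 analysis. The single-concentration screen used 10 μM and reports fold reduction in titer. Dose-response runs used triplicate cultures, with percent titer decrease back-calculated from TCID50.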

[9] = Apparent permeability across basolateral to apical side in human Caco2 cells measured after 2 hrs in presence of 3% BSA; type: ADME, cell-based; conditions: caco-2, 2 h; how it was run: as §2
[10] = Apparent permeability across apical to basolateral side in human Caco2 cells assessed as drug recovery; type: ADME, cell-based; conditions: caco-2; how it was run: as §2
[11] = Apparent permeability across apical to basolateral side in human Caco2 cells assessed as drug recovery in presence of 3% BSA; type: ADME, cell-based; conditions: caco-2; how it was run: as §2
[12] = Apparent permeability across basolateral to apical side in human Caco2 cells assessed as drug recovery in presence of 3% BSA; type: ADME, cell-based; conditions: caco-2; how it was run: as §2
[13] = Cmax in C57BL/6 mouse plasma at 30 mg/kg, ip; type: ADME, organism-based; parameters: dose 30 mg/kg, route intraperitoneal; conditions: mouse, in vivo
How it was run: (§3)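 Male C57BL/6 mice received a single intraperitoneal dose of 30 mg/kg (N=3). Compound concentrations were followed over time in plasma, liver and lung. Tmax, Cmax, terminal t1/2, AUClast and AUCINF were derived from the mean concentration-time profiles.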

[14] = Cmax in C57BL/6 mouse liver at 30 mg/kg, ip; type: ADME, organism-based; parameters: dose 30 mg/kg, route intraperitoneal; how it was run: as §3
[15] = Terminal half life in C57BL/6 mouse liver at 30 mg/kg, ip; type: ADME, organism-based; conditions: read-out: beta t1/2 (converted)
How it was run: (§4)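 Male C57BL/6 mice, single intraperitoneal 30 mg/kg dose, N=3. Plasma, liver and lung concentrations followed over time to give concentration-time profiles, from which Tmax, Cmax, terminal t1/2, AUClast and AUCINF were derived.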

[16] = AUClast in C57BL/6 mouse liver at 30 mg/kg, ip; type: ADME, organism-based; parameters: dose 30 mg/kg, time 0 - last, route intraperitoneal; how it was run: as §3
[17] = Tmax in C57BL/6 mouse lung at 30 mg/kg, ip; type: ADME, organism-based; how it was run: as §4
[18] = AUClast in C57BL/6 mouse lung at 30 mg/kg, ip; type: ADME, organism-based; parameters: dose 30 mg/kg, route intraperitoneal, time 0 - last; how it was run: as §3
[19] = AUC (infinity) in C57BL/6 mouse lung at 30 mg/kg, ip; type: ADME, organism-based; parameters: dose 30 mg/kg, route intraperitoneal, time infinity; how it was run: as §3
[20] = Drug level in C57BL/6 mouse plasma at 30 mg/kg, ip measured at 0.083 hrs; type: ADME, organism-based; how it was run: as §3
[21] = Drug level in C57BL/6 mouse plasma at 30 mg/kg, ip measured at 0.25 hrs; type: ADME, organism-based; how it was run: as §4
[22] = Drug level in C57BL/6 mouse plasma at 30 mg/kg, ip measured at 0.5 hrs; type: ADME, organism-based; how it was run: as §4
[23] = Drug level in C57BL/6 mouse plasma at 30 mg/kg, ip measured at 2 hrs; type: ADME, organism-based; how it was run: as §4
[24] = Drug level in C57BL/6 mouse plasma at 30 mg/kg, ip measured at 4 hrs; type: ADME, organism-based; how it was run: as §4
[25] = Drug level in C57BL/6 mouse plasma at 30 mg/kg, ip measured at 12 hrs; type: ADME, organism-based; how it was run: as §4
[26] = Drug level in C57BL/6 mouse plasma at 30 mg/kg, ip measured at 48 hrs; type: ADME, organism-based; how it was run: as §4
[27] = Drug level in C57BL/6 mouse liver at 30 mg/kg, ip measured at 0.083 hrs; type: ADME, organism-based; conditions: in vivo; how it was run: as §3
[28] = Drug level in C57BL/6 mouse liver at 30 mg/kg, ip measured at 0.25 hrs; type: ADME, organism-based; conditions: in vivo; how it was run: as §3
[29] = Drug level in C57BL/6 mouse liver at 30 mg/kg, ip measured at 1 hrs; type: ADME, organism-based; conditions: in vivo; how it was run: as §3
[30] = Drug level in C57BL/6 mouse liver at 30 mg/kg, ip measured at 2 hrs; type: ADME, organism-based; conditions: in vivo; how it was run: as §3
[31] = Drug level in C57BL/6 mouse liver at 30 mg/kg, ip measured at 4 hrs; type: ADME, organism-based; conditions: in vivo; how it was run: as §3
[32] = Drug level in C57BL/6 mouse liver at 30 mg/kg, ip measured at 8 hrs; type: ADME, organism-based; conditions: in vivo; how it was run: as §3
[33] = Drug level in C57BL/6 mouse liver at 30 mg/kg, ip measured at 12 hrs; type: ADME, organism-based; conditions: in vivo; how it was run: as §3
[34] = Drug level in C57BL/6 mouse lung at 30 mg/kg, ip measured at 0.083 hrs; type: ADME, organism-based; conditions: in vivo; how it was run: as §3
[35] = Drug level in C57BL/6 mouse lung at 30 mg/kg, ip measured at 1 hrs; type: ADME, organism-based; conditions: in vivo; how it was run: as §3
[36] = Drug level in C57BL/6 mouse lung at 30 mg/kg, ip measured at 2 hrs; type: ADME, organism-based; conditions: in vivo; how it was run: as §3
[37] = Drug level in C57BL/6 mouse lung at 30 mg/kg, ip measured at 4 hrs; type: ADME, organism-based; conditions: in vivo; how it was run: as §3
[38] = Toxicity in C57BL/6 mouse assessed as effect on lungs at 30 mg/kg, ip; type: organism-based; conditions: in vivo

Non-structural protein 1 (Influenza A virus (strain A/Puerto Rico/8/1934 H1N1)), sequence (P03496 whole entry): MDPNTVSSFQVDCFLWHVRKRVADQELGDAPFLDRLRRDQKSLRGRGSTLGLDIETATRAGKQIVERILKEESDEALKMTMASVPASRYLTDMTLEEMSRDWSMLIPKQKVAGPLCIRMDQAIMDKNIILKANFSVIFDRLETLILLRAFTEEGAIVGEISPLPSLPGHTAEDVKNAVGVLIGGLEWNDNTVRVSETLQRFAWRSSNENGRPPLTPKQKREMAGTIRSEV

SMILES: COc1cc(-c2ccnc3c2c(C)nn3-c2ccc(C(F)(F)F)cc2)ccc1O
- Activity (MDCK): Non-Toxic
- EC50 (Influenza A virus [1]): 700 nM
- EC90 (Influenza A virus [1]): > 50000 nM
- inhibition [2]: Active
- Kinetic_solubility [3]: 3.1 µM
- remaining at 0.25 h [4]: 66%
- remaining at 0.5 h [5]: 45%
- Papp [6]: 0.1 ×10⁻⁶ cm/s
- Papp [7]: 0.23 ×10⁻⁶ cm/s
- TCID50 (Influenza A virus [8]): 1.6 µM
- Papp [9]: 0.27 ×10⁻⁶ cm/s
- Drug recovery [10]: 5%
- Drug recovery [11]: 49%
- Drug recovery [12]: 81%
- Cmax [13]: 2437 ng/mL
- Cmax [14]: 49600 ng/mL
- half-life [15]: 4.7 h
- AUC(0-t) [16]: 80200 ng·h/mL
- Tmax [17]: 0.25 h
- AUC(0-t) [18]: 53900 ng·h/mL
- AUC(0-inf) [19]: 53900 ng·h/mL
- concentration at 0.083 h [20]: 2950 nM
- concentration at 0.25 h [21]: 6100 nM
- concentration at 0.5 h [22]: 5760 nM
- concentration at 2 h [23]: 2530 nM
- concentration at 4 h [24]: 1200 nM
- concentration at 12 h [25]: 209 nM
- concentration at 48 h [26]: 3 nM
- Drug uptake [27]: 114014 nmol/kg
- Drug uptake [28]: 124197 nmol/kg
- Drug uptake [29]: 44487 nmol/kg
- Drug uptake [30]: 18413 nmol/kg
- Drug uptake [31]: 13997 nmol/kg
- Drug uptake [32]: 5058 nmol/kg
- Drug uptake [33]: 1984 nmol/kg
- Drug uptake [34]: 20891 nmol/kg
- Drug uptake [35]: 26592 nmol/kg
- Drug uptake [36]: 16568 nmol/kg
- Drug uptake [37]: 11477 nmol/kg
- Activity [38]: Non-Toxic
